proKLK7 act: proKLK7 zymogen activators, primary screen, biochemical, fluorescence intensity; Kallikrein-7 (Homo sapiens), P49862; purified proKLK7, EDANS-DABCYL substrate fluorescence; 100% is mature enzyme control, 0% vehicle; activation, % at 7 µM; 370,000 compounds, 0.9% hits;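 active = activation above the mean of all tested compounds plus 3 SD, computed per campaign excluding outliers beyond control limits, cut at about 13% in these data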
Wee1 stabilizer: Wee1 degradation inhibitors, primary screen, cell-based, HeLa, Wee1K328M-luciferase, luminescence. Wee1-like protein kinase (Homo sapiens), P30291. HeLa Luc-Wee1K328M stability; 100% = proteasome inhibitor MG132 effect. reporter increase, % at 5 µM. 220,000 compounds, 1.2% hits. AID 1321, 2008;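 active = activation above the mean of all tested compounds plus 3 SD, set per screening run, cut at about 8.8% in these data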;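 note: cells exposed to compound for 20 h before luminescence read; 0% = DMSO alone and 100% = MG132 at 30 µM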
Runt-SMMHC FRET: inhibitors of RUNX1 Runt–CBFb-SMMHC binding, primary screen, biochemical, FRET, Cerulean-Runt, Venus-CBFb-SMMHC, uHTS. inhibition, % at 20 µM. Cerulean-Runt/Venus-CBFb-SMMHC FRET ratio 530/480, 1 h. Runt-related transcription factor 1 (Homo sapiens) + Core-binding factor subunit beta …. 220,000 compounds, 0.74% hits;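 active = mean inhibition across duplicate retests at 20 µM reaching about 50%, limit read from the data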;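 note: 0% = DMSO wells and 100% = wells with excess untagged CBFb-SMMHC; inhibitors lower the FRET ratio by blocking Runt binding to CBFb-SMMHC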
AI-2 QS modul: Vibrio harveyi AI-2 quorum sensing modulators, primary screen, JMH597 strain, luminescence/OD600 ratio. Vibrio harveyi JMH597 AI-2 luminescence/OD600 ratio, 9 h; stronger effect = lower value; strain lacks LuxN and CqsS sensors; 0 = neutral-control median. activity change, % at 7.5 µM. 300,000 compounds, 0.4% hits. AID 2094, 2009; in the data active = activity change below about -75%, passing the limit was not always enough; inconclusive = no clear call, values can overlap the other calls;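 note: luminescence divided by OD600 gain over 9 h not by final OD600 alone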
Runt-CBFb FRET: inhibitors of RUNX1 Runt–CBFb binding, primary screen, biochemical, FRET, Cerulean-Runt, Venus-CBFb, uHTS | Runt-related transcription factor 1 (Homo sapiens) + Core-binding factor subunit beta … | Cerulean-Runt/Venus-CBFb FRET ratio 530/480, 1 h | inhibition, % at 20 µM | 220,000 compounds, 0.46% hits;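 active = inhibition over about 50% at 20 µM in the single-dose screen, limit read from the data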;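 note: 0% = DMSO wells and 100% = excess unlabeled CBFb competitor control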
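test system = Cerulean-tagged RUNX1 Runt domain (FRET donor) fusion protein | reagent = Venus-CBFb binding partner, 100 nM | incubation = protein complex preformed 1 h, compound exposure 1 h, room temperature, dark | detection = FRET fluorescence | read-out basis = loss of energy transfer signal | controls = 5 µM unlabeled CBFb as full-inhibition high control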
RanGTP-Impb inh: inhibitors of RanGTP-importin-beta interaction, primary screen, biochemical, FRET, CFP-Ran, YFP-importin-beta, homogeneous | cell-free CFP-Ran/YFP-importin-beta FRET ratio | inhibition, % (no concentration beside the values) | 300,000 compounds, 1.1% hits | Ran GTPase (GTP-bound) - importin-beta complex;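 active = more than half of the replicate wells show a fall in the fluorescence ratio signal beyond about 16%, limit read from the data, passing the limit was not always enough; inconclusive = exactly half of the replicate wells pass the set limit; inactive = fewer than half of replicates pass the limit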;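 note: 0% = DMSO wells and 100% = Ran loaded with GDP instead of GTP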
An asterisk follows results filed as active; ! = a repeat was not active. Compounds with a hit are over-represented: about 2.9% of the library has one in this group of screens.

CNC(=O)c1ccccc1C1(O)c2ccccc2CCc2ccccc21 was read as proKLK7 act 0.2.
For Cc1ccc(C)c(OCc2cc(C(=O)NC3CCOC(C)(C)C3)no2)c1 (configuration not stated) the results were proKLK7 act 0.5, AI-2 QS modul 26.3 and RanGTP-Impb inh -0.5.
Screening CCN1CC2=C(OC(N)=C(C#N)C2c2ccccc2)/C(=C\c2ccccc2)C1 (configuration not stated) returned proKLK7 act 0.8, Wee1 stabilizer -0.1, Runt-SMMHC FRET 0.7, AI-2 QS modul 26.5, Runt-CBFb FRET 4.3 and RanGTP-Impb inh 20.7*.
For CC(=O)c1ccc(C(=O)Nc2sc3c(c2C(N)=O)CCN(Cc2ccccc2)C3)cc1 the results were proKLK7 act -7.5, AI-2 QS modul 4.8 and RanGTP-Impb inh 55.3*.
O=c1cc(N2CCc3ccccc3C2)[nH]c(=O)n1-c1ccc(Br)cc1 was read as proKLK7 act 0.3, Wee1 stabilizer -0.4, Runt-SMMHC FRET 4.4, AI-2 QS modul 7.6, Runt-CBFb FRET 2.1 and RanGTP-Impb inh 123.9*.
For Cc1cccc(C)c1NC(=O)C1(C)CN(S(C)(=O)=O)CC(=O)N1CCc1ccccc1F (configuration not stated) the results were proKLK7 act -0.4.
For Cc1cccc(-n2c(O)c(/C=N/NC(=O)c3ccccc3Cl)c3ccccc3c2=O)n1 the results were proKLK7 act -2.0, Wee1 stabilizer 0.0, Runt-SMMHC FRET 63.8, AI-2 QS modul 26.6, Runt-CBFb FRET -25.0 and RanGTP-Impb inh 1.8.
For O=C(COC(=O)c1ccc(F)cc1F)Nc1ccc(Cl)cn1 the results were proKLK7 act 0.0.
Screening COc1ccccc1N(CC(=O)N/N=C/c1c(O)ccc2ccccc12)S(C)(=O)=O returned proKLK7 act -2.2, Wee1 stabilizer 4.9, Runt-SMMHC FRET 52.6*, AI-2 QS modul 19.3, Runt-CBFb FRET 36.0 and RanGTP-Impb inh 1.7.
For Oc1ccc2ccccc2c1N=Nc1ccc(F)cc1 the results were proKLK7 act 0.1, Wee1 stabilizer 22.1*!, Runt-SMMHC FRET -5.8, AI-2 QS modul 15.8, Runt-CBFb FRET -7.3 and RanGTP-Impb inh -0.5.
Screening C=CCn1c(SCc2ccccc2C#N)nnc1-c1cc(Br)ccc1O returned proKLK7 act 0.7, Wee1 stabilizer 10.1*, Runt-SMMHC FRET 1.8, AI-2 QS modul 35.2, Runt-CBFb FRET 1.5 and RanGTP-Impb inh 4.4.
`CC(=O)Nc1cccc(-c2csc(C(C)(O)c3ccc(F)c(F)c3)n2)c1` (configuration not stated) gave proKLK7 act 0.0.
For O=C(O)Cn1cccc1C(=O)c1ccccc1 the results were Wee1 stabilizer 9.2*, Runt-SMMHC FRET 0.6, AI-2 QS modul 20.6 and RanGTP-Impb inh 1.7.
`N#Cc1cc2cc3c(cc2nc1NCCNC(=S)NCCCN1CCOCC1)OCO3` gave proKLK7 act 2.2, Wee1 stabilizer 0.9, Runt-SMMHC FRET 100.2*, AI-2 QS modul 3.2, Runt-CBFb FRET 102.7* and RanGTP-Impb inh 1.7.
Screening COC(=O)[C@]12C[C@H](CC(=O)N3CCCCC3)C(=O)N(CCC3=CCCCC3)C1=C[C@H](C1CCCC1)O[C@@H]2C returned proKLK7 act 0.2.
CCCC[C@@H]1C(=O)N2N=C(c3ccccc3)c3ccccc3[C@H]2N2N=C(c3ccccc3)c3ccccc3[C@@H]12 was read as proKLK7 act -2.0.
Screening CN(C)CCNC(=O)C(=O)C1C(=O)Nc2ccccc21 (configuration not stated) returned proKLK7 act 0.2, Wee1 stabilizer -1.3, Runt-SMMHC FRET -2.0, AI-2 QS modul 28.4, Runt-CBFb FRET 0.2 and RanGTP-Impb inh 2.6.

Bioassay records (PubChem BioAssay)
